Published values of several laboratories.
Each line is one published result; the experiments were not run side by side.
Target: Tyrosine-protein kinase Yes (YES1, Homo sapiens, UniProt P07947)

CCCCC(=O)Nc1ccc(-c2ccc3ncn(CCC)c(=O)c3c2)cn1 gave a remaining binding of 100% (binding; competition with immobilised ligand; 0.5 µM).
C1=C/COCc2cc(ccc2OCCN2CCCC2)Nc2nccc(n2)-c2cccc(c2)COC/1 gave a remaining binding of 71% (binding; 0.1 µM).
With C=CC(=O)N1CCC[C@@H](n2nc(-c3ccc(Oc4ccccc4)cc3)c3c(N)ncnc32)C1 the inhibition was 97% (enzyme activity; inhibitor; 1 µM).
With Cc1ccc(NC(=O)c2ccnc(C(F)(F)F)c2)cc1-c1cc(OCCO)nc(N2CCOCC2)c1 the remaining binding was 87% (binding; competition with immobilised ligand; 1 µM).
With CO[C@@H]1[C@H](N(C)C(=O)c2ccccc2)C[C@H]2O[C@]1(C)n1c3ccccc3c3c4c(c5c6ccccc6n2c5c31)C(=O)NC4 the inhibition was 39% (enzyme activity; inhibitor; 1 µM).
For CN1CCN(C(=O)c2ccc(NC(=O)Nc3ccc(N(C)c4ccnc(Nc5ccc(CS(C)(=O)=O)cc5)n4)cc3)cc2)CC1, the remaining binding was 96% (binding; competition with immobilised ligand; 1 µM).
COc1ccc2oc(-c3ccc4nc(N)oc4c3)c/c(=N\c3ccccc3NC(=O)CCN)c2c1 gave a remaining binding of 101% (binding; 1 µM).
Cc1cc(O)c(-c2ccc([C@@H](C)CN(C)C)cc2)c2c1[nH]c(=O)c1sccc12 has an inhibition of 10.3% (enzyme activity; inhibitor; 0.1 µM).
